The values that follow come from PubChem BioAssay.

A short description of assay [1]: inhibitors of TNFa-induced NFkB p65 translocation, primary screen, imaging, HUVEC, MLSMR starter and 10KST1 sets (AID 438;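 active means inhibition above 20% together with a positive visual image hit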;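 further: compound added about 3h40 before a 20 min TNFalpha stimulation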;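 on inhibition: signal is the nuclear over cytoplasmic p65 intensity ratio per well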). The following applies: HUVEC TNFa-induced p65 nuclear translocation; cell count: measured here: nuclei count (cytotoxicity indicator), at 2.08 µM; inhibition: at 2 µM, stronger effect = higher value, 0% TNFa-plus-vehicle, 100% no-TNFa wells.
A short description of assay [2]: inhibitors of mutant huntingtin aggregation, primary screen, imaging, exon1htt(103Q)mCFP cells, high-content imaging (AID 483;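 active means visual image review flags a hit and inhibition of aggregation exceeds 20%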;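 further: compound exposure lasted 3 days before fixation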;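 on nuclei count: percent of the per-plate median nuclei count of sample wells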). The following applies: exon1htt(103Q)mCFP cell line, aggregate imaging, at 2 µM; inhibition of aggregation: stronger effect = higher value; nuclei count: measured here: cell count, toxicity.
Assay [3] is described as follows: inhibitors of E-selectin induction by TNFa, primary screen, imaging, HUVEC, immunofluorescence, MLSMR starter and 10KST1 sets (AID 487;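 active means visually confirmed hit in the image check and inhibition above 20%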;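 on inhibition: signal is fraction of cell area covered by stained E-selectin grains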;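 on nuclei count: 100% = median nuclei count of all wells on the same plate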). The following applies: HUVEC TNFalpha-induced E-selectin immunofluorescence imaging, at 2 µM; inhibition: stronger effect = higher value; nuclei count: measured here: cell number, toxicity.
In assay [4] the target is Voltage-gated potassium channel subunit beta-2 (Rattus norvegicus) (UniProt P62483). As to the kind of experiment: KvBeta enzyme negative modulators, primary screen, biochemical, NADPH fluorescence (AID 622;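 active means fluorescence slope higher than the sample average by over 3 SD, cut at about -0.22 in these data, passing the limit was not always enough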;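 further: slope of raw intensity against log time taken from 70 to 1610 s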). The following applies: recombinant KvBeta, 4-cyanobenzaldehyde reduction, at 10 µM, stronger effect = higher value.
For assay [5] the target is unchanged. As to the kind of experiment: KvBeta positive modulators, primary screen, biochemical, NADPH fluorescence (AID 623;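 active means NADPH fluorescence slope more negative than the mean of all samples by about 3 SD, 99.7% confidence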;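 further: fluorescence intensity change per second fitted from 20 to 320 s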). The following applies: Recombinant KvBeta, NADPH fluorescence decrease slope, 10 min; at 10 µM; stronger effect = lower value.
For assay [6], the target named is Muscarinic acetylcholine receptor M4 (Homo sapiens) (UniProt P08173). Briefly: compounds altering M4/GIRK thallium flux, either direction, primary screen, M4 allosteric agonist project, cell-based, HEK293 M4/GIRK, BTC-AM (AID 625;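 active means fluorescence slope after compound addition differing from the mean of all tested samples at 99.7% confidence, mostly higher but some lower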;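 further: thallium influx through GIRK channels coupled to M4 in HEK293 cells with BTC-AM dye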). The following applies: at 10 µM, actives lie on both sides. A digest of the protocol:
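Material – HEK293 cells with M4 receptor and GIRK channels · Buffer or medium – pH 7.3 thallium assay buffer · Doses – one dose, 10 µM final · Timing – cells overnight at 37 °C, BTC-AM loading 1 h, reads 2 min total · Measured by – kinetic fluorescence with BTC-AM dye · Controls – carbachol and DMSO controls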

A short description of assay [7]: inhibitors of Sendai virus-induced IRF3 signaling, primary screen, TLR/RLR signaling modifier project, cell-based, Sendai virus stimulus, luciferase, 10K MLSCN set (AID 602276;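 active means inhibition at or above 50% at 10 µM; inactive means inhibition below 50%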;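 further: firefly luciferase from ISG56 promoter only with Renilla not read in this screen; 0% = Sendai virus plus DMSO and 100% = medium plus DMSO without virus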). The following applies: HEK293 RL24 IRF3 luciferase reporter, at 10 µM, stronger effect = higher value. For orientation: A reporter such as luciferase makes a cellular process visible.
Assay [8] can be described thus: inhibitors of poly I:C-induced TLR3 signaling, primary screen, cell-based, poly I:C stimulus, luciferase, 10K MLSCN set (AID 602277). The following applies: HEK293-TLR3 RL24 IRF3 luciferase reporter, at 10 µM, stronger effect = higher value.

SMILES strings stand for the structures. The source made the active and inactive calls.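 How the source made its calls, unless noted: active means inhibition of the reporter signal at or above 50%; inactive means inhibition below 50%.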

By inhibition is commonly meant the drop in the measured response relative to a control, in per cent.

Sequence of Muscarinic acetylcholine receptor M4 (Homo sapiens) (P08173 whole entry, looked up): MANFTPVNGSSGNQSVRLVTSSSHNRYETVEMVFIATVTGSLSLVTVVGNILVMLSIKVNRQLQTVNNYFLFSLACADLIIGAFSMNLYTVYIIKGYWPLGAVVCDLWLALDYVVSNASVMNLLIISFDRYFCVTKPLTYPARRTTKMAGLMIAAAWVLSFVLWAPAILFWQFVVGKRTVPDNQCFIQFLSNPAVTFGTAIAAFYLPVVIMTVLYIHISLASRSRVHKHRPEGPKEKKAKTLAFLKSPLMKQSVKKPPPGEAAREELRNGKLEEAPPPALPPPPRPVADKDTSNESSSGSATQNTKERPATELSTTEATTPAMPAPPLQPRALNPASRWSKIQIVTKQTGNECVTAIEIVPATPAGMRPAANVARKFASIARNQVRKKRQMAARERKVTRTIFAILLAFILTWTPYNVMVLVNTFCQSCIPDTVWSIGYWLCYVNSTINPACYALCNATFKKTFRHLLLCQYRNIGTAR
Sequence of Voltage-gated potassium channel subunit beta-2 (Rattus norvegicus) (P62483 whole entry, looked up): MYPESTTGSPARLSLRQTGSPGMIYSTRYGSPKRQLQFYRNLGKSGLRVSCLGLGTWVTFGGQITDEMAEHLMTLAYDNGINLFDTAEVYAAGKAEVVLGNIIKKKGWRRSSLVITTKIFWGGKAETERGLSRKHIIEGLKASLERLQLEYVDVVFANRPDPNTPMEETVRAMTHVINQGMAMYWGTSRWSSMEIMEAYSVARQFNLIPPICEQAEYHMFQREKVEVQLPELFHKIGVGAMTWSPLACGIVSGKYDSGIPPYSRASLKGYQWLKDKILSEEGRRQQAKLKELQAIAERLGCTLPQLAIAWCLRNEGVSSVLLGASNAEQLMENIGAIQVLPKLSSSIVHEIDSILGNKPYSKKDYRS

Take `CC(=O)Nc1nc(-c2ccc(Cl)cc2)nc(C)c1C(C)=O`: in assay [1], the cell count came to 577. Also, the inhibition in assay [1] was 0.5% (inactive); in assay [3] it was -9.1% (inactive); in assay [7] it was 2.94% (inactive); in assay [8], 6.23% (inactive). Further, the inhibition of aggregation in assay [2] was -13.8% (inactive). The figures for the nuclei count in assay [2] and in assay [3] were 92.9% and 90.1%, respectively. In addition, the figures for the fluorescence slope in assay [4] and in assay [6] were -0.261 (inactive) and 0.00747 (inactive), respectively. Besides, in assay [5], the NADPH fluorescence slope is -3.2e-05 (inactive).

As to `CC(NC(=O)c1ccco1)C(c1cccs1)N1CCN(c2ccc(F)cc2)CC1` (configuration not stated), the cell count in assay [1] came out at 519. For the same compound, the inhibition in assay [1] was -0.2% (inactive); in assay [3], -22.2% (inactive); in assay [7], 11.9% (inactive); in assay [8] it was 12.2% (inactive). Besides, the inhibition of aggregation in assay [2] was -0.1% (inactive). For the same compound, the nuclei count in assay [2] was 82%; in assay [3], 114%. In addition, the fluorescence slope is -0.489 (inactive) in assay [4] and 0.00654 (inactive) in assay [6]. Besides, the NADPH fluorescence slope in assay [5] was 0.000157 (inactive).

For the compound `CCN1C(=O)/C(=C/N2CCc3ccccc32)SC1=S`, the cell count in assay [1] was 382. For the same compound, the inhibition is 1.8% (inactive) in assay [1], -1.2% (inactive) in assay [3], -26.3% (inactive) in assay [7] and -99.1% (inactive) in assay [8]. Besides, the inhibition of aggregation in assay [2] was -22.3% (inactive). The nuclei count in assay [2] stood at 117%; in assay [3] it was 100%. Moreover, the fluorescence slope in assay [4] is -0.403 (inactive); in assay [6] it was 0.00654 (inactive). The NADPH fluorescence slope in assay [5] was -2.8e-05 (inactive).

In the case of `CCOc1ccc(C(=O)N2CCC(C(=O)c3ccc4c(c3)OCCO4)CC2)cc1`, in assay [1], the cell count came out at 511. Also, the inhibition in assay [1] was -4.3% (inactive); in assay [3], -99.7% (inactive); in assay [7], 10.8% (inactive); in assay [8], 2.96% (inactive). Moreover, the inhibition of aggregation in assay [2] was 6% (inactive). The nuclei count in assay [2] came to 91.2%; in assay [3] it was 116%. In addition, the fluorescence slope in assay [4] is -0.511 (inactive); in assay [6] it was 0.00391 (inactive). For the same compound, the NADPH fluorescence slope in assay [5] is -0.000103 (inactive).

With `CCn1c(CSc2ncccn2)nnc1SCC(=O)N1c2ccccc2CC1C` (configuration not stated), the cell count in assay [1] amounted to 644. In addition, the inhibition is 27.9% (active) in assay [1], -3.3% (inactive) in assay [3], 12.2% (inactive) in assay [7] and 0.579% (inactive) in assay [8]. For the same compound, the inhibition of aggregation in assay [2] is -1.3% (inactive). The nuclei count in assay [2] was found to be 103%; in assay [3], 95.8%. For the same compound, the fluorescence slope was -0.446 (inactive) in assay [4] and 0.00475 (inactive) in assay [6]. The NADPH fluorescence slope in assay [5] is -7.9e-06 (inactive).

For the compound `CN(CC(=O)Nc1ccccc1Cl)C(=O)COC(=O)CNC(=O)c1ccc(Br)o1`, the cell count in assay [1] is 436. The inhibition in assay [1] was -13.1% (inactive); in assay [3], -13.8% (inactive); in assay [7] it was 15.4% (inactive); in assay [8], 30.4% (inactive). In assay [2], the inhibition of aggregation is -3.1% (inactive). Further, the nuclei count in assay [2] is 115%; in assay [3], 107%. For the same compound, the figures for the fluorescence slope in assay [4] and in assay [6] were -0.607 (inactive) and 0.00546 (inactive), respectively. Besides, in assay [5], the NADPH fluorescence slope is 2.6e-05 (inactive).

As to `Cn1c(CCCNC(=O)c2ccccc2)nc2ccccc21`, the cell count in assay [1] was found to be 761. The inhibition in assay [1] is -25.8% (inactive); in assay [3], -49.3% (inactive); in assay [7], 13.2% (inactive); in assay [8], 1.35% (inactive). The inhibition of aggregation in assay [2] was -0.3% (inactive). Also, the nuclei count in assay [2] was determined as 104%; in assay [3], 131%. The results for the fluorescence slope in assay [4] and in assay [6] were -0.275 (inactive) and 0.00743 (inactive), respectively. The NADPH fluorescence slope in assay [5] was -5.3e-05 (inactive).
